The results in this text go back to PubChem BioAssay.

A short description of assay [1]: reducers of endogenous Her2 protein level, primary screen, SKBR3 breast tumor cells, AlphaScreen, ATP viability (AID 461;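 active = Her2 level under about 52% in both replicate screens, with viability over 70% of control, limit read from the data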;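 for Her2 level: lower value means less Her2 protein in the cells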;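 for viability: percent of carrier control wells set as 100% viability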). The settings on record: 18-24 h, measured here: SKBR3 viability, ATP luminescence, at 10 µM. In general terms: Alpha assays give light when donor and acceptor beads are brought close together.
For assay [2], the target named is Receptor tyrosine-protein kinase erbB-2 (Homo sapiens) (UniProt P04626). The description is as above. The note with it: 18-24 h, at 10 µM, stronger effect = lower value.
Sequence of Receptor tyrosine-protein kinase erbB-2 (Homo sapiens) (P04626 whole entry, looked up): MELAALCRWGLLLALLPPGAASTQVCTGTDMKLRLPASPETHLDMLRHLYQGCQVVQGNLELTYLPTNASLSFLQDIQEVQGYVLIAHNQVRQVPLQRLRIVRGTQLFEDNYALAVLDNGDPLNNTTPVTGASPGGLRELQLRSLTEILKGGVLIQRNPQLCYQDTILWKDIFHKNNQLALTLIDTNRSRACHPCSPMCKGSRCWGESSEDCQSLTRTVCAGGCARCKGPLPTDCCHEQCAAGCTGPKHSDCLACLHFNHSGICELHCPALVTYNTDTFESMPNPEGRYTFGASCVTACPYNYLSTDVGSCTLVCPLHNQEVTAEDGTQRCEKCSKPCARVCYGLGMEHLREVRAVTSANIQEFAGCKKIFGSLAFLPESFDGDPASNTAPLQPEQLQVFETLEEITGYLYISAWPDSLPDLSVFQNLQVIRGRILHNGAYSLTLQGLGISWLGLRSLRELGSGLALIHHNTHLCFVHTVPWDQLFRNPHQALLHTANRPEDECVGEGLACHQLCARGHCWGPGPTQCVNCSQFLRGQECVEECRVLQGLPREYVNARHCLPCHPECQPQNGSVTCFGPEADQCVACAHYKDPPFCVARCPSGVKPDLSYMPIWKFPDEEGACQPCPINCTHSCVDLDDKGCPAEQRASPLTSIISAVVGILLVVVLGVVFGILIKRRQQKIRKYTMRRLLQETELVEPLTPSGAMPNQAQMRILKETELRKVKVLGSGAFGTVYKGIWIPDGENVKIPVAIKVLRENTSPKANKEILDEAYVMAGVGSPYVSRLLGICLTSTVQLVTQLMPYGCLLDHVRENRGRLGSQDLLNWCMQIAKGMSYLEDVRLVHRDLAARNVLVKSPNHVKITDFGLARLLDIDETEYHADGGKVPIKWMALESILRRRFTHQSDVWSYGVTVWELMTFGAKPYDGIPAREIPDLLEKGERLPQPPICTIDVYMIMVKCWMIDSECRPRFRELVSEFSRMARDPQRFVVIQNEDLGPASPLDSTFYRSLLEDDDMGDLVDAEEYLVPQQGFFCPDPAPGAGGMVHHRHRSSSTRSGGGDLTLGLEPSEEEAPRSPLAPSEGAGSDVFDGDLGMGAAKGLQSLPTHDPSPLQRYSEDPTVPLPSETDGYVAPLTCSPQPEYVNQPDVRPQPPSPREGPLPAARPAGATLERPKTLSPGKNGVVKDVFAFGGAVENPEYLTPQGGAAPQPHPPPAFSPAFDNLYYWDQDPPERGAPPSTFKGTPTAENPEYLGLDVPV
Assay [3] in a line: SK-BR-3 cell growth inhibitors, pilot screen, 24 h, human (AID 572;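 active = viability at or below 10% of carrier control in both of two separate runs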;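 note: compound exposure lasted between 18 and 24 h rather than exactly 24 h; 100% = carrier-treated control wells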). The settings on record: SK-BR-3 viability, CellTiter-Glo luminescence, at 10 µM, stronger effect = lower value. On the technique in general: ATP-based viability assays read luminescence as a measure of living cells.
A short description of assay [4]: HUVEC growth inhibition – cell-based, human, primary screen (AID 575;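 active = viability at or below 30% in both replicate assays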;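 note: 100% = median of untreated cell wells with 0.1% DMSO on each plate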). The note with it: HUVEC proliferation, CellTiter-Glo luminescence, 72 h; at 10 µM; stronger effect = lower value. The essentials:
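System – primary HUVEC, no more than 12 passages · Medium – Low-serum (2% FBS) EBM, supplemented · Times – 72 h exposure, 37 °C, 5% CO2, 30 min RT equilibration · Measured by – luminescent ATP assay · Read-out – % viability relative to median vehicle-well signal on each plate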

Assay [5] is described as follows: growth inhibitors of H69AR lung tumor, primary screen, human, duplicate replicates (AID 580;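 active = viability at or under a set limit in both replicates, limit being median viability minus 3 SD, cut at about 48% in these data, passing the limit was not always enough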;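 note: 100% = mean luminescence of untreated wells and 0% = no signal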). The note with it: H69AR lung tumor cells viability, ATP luminescence, 72 h; at 10 µM; stronger effect = lower value.
Assay [6] can be described thus: reversal of MRP1-mediated doxorubicin resistance, pilot screen, H69AR cells, doxorubicin co-treatment (AID 601). The note with it: CellTiter-Glo, 72 h, at 10 µM; for differential viability (reversal): stronger effect = higher value.
A short description of assay [7]: 384-well plate pilot, post-Golgi transport modulator project, inhibition of yeast transport mutant growth (AID 636; in the data active = inhibition above about 31%). The settings on record: absorbance 615 nm, about 18 h, stronger effect = higher value.
A short description of assay [8]: growth suppression of yeast trafficking mutant, preliminary HTS, modulators of trafficking downstream of Golgi apparatus project, 1536-format plate, OD 615 nm (AID 637; in the data active = inhibition above about 30%). The settings on record: yeast transport mutant growth, absorbance 615 nm, 18 h; stronger effect = higher value.
Setting [9] is: H69AR cells + 2 uM doxorubicin, measured here: viability with 2 uM doxorubicin, stronger effect = lower value.
Where [10] appears, read: H69AR cells, compound alone cytotoxicity.

Calls of active or inactive are those of the source.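 Rule for the calls, unless noted: active = viability loss from added drug above about 55%, and viability with drug at most 40%, in both replicates (limit read from the data, passing the limit was not always enough); inconclusive = both conditions met in only one replicate; inactive = neither replicate meets both conditions.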

A word on the viability: it is a read-out of living cells in per cent, often relative to untreated cells. By inhibition is commonly meant the drop in the measured response relative to a control, in per cent. `CCN(C(=O)Cc1c(C(=O)O)[nH]c2ccccc12)c1cc(OC)ccc1OC`: the viability in assay [1] is 112%; in assay [3], 112% (inactive); in assay [4], 94.1% (inactive); in assay [5] it was 92.7% (inactive); in assay [6] (setting [9]), 95.3%; in assay [6] (setting [10]) it was 92.7%. The Her2 level in assay [2] was 84% (inactive). The differential viability (reversal) in assay [6] (H69AR cells + 2 uM doxorubicin) was -2.61% (inactive). The inhibition in assay [7] is -6.62% (inactive); in assay [8] it was 4.5% (inactive).

For the molecule `Cc1cc(C)c2c(CC(=O)NCc3ccco3)coc2c1`, the viability was 94% in assay [1]; 94% (inactive) in assay [3]; 71.3% (inactive) in assay [4]; 91.1% (inactive) in assay [5]; 89.8% in assay [6] (setting [9]); 91.1% in assay [6] (setting [10]). Besides, the Her2 level in assay [2] was 81.5% (inactive). Moreover, the differential viability (reversal) in assay [6] (H69AR cells + 2 uM doxorubicin) was 1.32% (inactive). The inhibition in assay [7] was -6.27% (inactive); in assay [8], -6.03% (inactive).

On to `Cc1ccc(O)c(C(CC(=O)N2CCCC2)c2ccccc2)c1` (stereo not given), for which the viability is 89% in assay [1]; 89% (inactive) in assay [3]; 92.4% (inactive) in assay [4]; 94.8% (inactive) in assay [5]; 82.5% in assay [6] (setting [9]); 94.8% in assay [6] (setting [10]). The Her2 level in assay [2] was 101% (inactive). In addition, in assay [6] (H69AR cells + 2 uM doxorubicin), the differential viability (reversal) is 12.3% (inactive). For the same molecule, the inhibition in assay [7] was -0.38% (inactive); in assay [8], -6.83% (inactive).

With `CCOC(=O)C1=C(CC)Nc2ccccc2N=C1NC(=O)Cn1cnc2ccccc2c1=O`, the viability is 96% in assay [1]; 96% (inactive) in assay [3]; 97.1% (inactive) in assay [4]; 103% (inactive) in assay [5]; 82.3% in assay [6] (setting [9]); 103% in assay [6] (setting [10]). In assay [2], the Her2 level was 80.5% (inactive). In addition, the differential viability (reversal) in assay [6] (H69AR cells + 2 uM doxorubicin) is 20.2% (inactive). Also, the inhibition is -5.07% (inactive) in assay [7] and 2.9% (inactive) in assay [8].

As to `CS(=O)(=O)N(CC(=O)O)c1cccc(Cl)c1`, the viability is 95% in assay [1]; 95% (inactive) in assay [3]; 115% (inactive) in assay [4]; 95.7% (inactive) in assay [5]; 96.6% in assay [6] (setting [9]); 95.7% in assay [6] (setting [10]). The Her2 level in assay [2] is 120% (inactive). Further, the differential viability (reversal) in assay [6] (H69AR cells + 2 uM doxorubicin) was -0.88% (inactive). The inhibition in assay [7] is 2.11% (inactive); in assay [8] it was 2.95% (inactive).

Turning to `COCCn1c(=NC(=O)CSC(C)=O)sc2cc(F)ccc21`, the viability was 85% in assay [1]; 85% (inactive) in assay [3]; 75.4% (inactive) in assay [4]; 58.2% (inactive) in assay [5]; 58.2% in assay [6] (setting [9]); 58.2% in assay [6] (setting [10]). For the same molecule, the Her2 level in assay [2] is 82.5% (inactive). In assay [6] (H69AR cells + 2 uM doxorubicin), the differential viability (reversal) was 0.03% (inactive). The inhibition in assay [7] was -3.16% (inactive); in assay [8], -2.86% (inactive).

For `COc1ccc(NC(=O)CCS(=O)(=O)c2ccc(OC)cc2)cc1`, the viability is 96% in assay [1]; 96% (inactive) in assay [3]; 94.8% (inactive) in assay [4]; 83.4% (inactive) in assay [5]; 93.2% in assay [6] (setting [9]); 83.4% in assay [6] (setting [10]). For the same molecule, the Her2 level in assay [2] was 104% (inactive). The differential viability (reversal) in assay [6] (H69AR cells + 2 uM doxorubicin) is -9.78% (inactive). Moreover, the inhibition in assay [7] was -0.4% (inactive); in assay [8], -7.26% (inactive).

Consider `Cc1ccc(C)n1NC(=O)c1ccco1`, for which the viability is 90% in assay [1]; 90% (inactive) in assay [3]; 87.2% (inactive) in assay [4]; 94.8% (inactive) in assay [5]; 104% in assay [6] (setting [9]); 94.8% in assay [6] (setting [10]). Also, the Her2 level in assay [2] is 90% (inactive). Moreover, the differential viability (reversal) in assay [6] (H69AR cells + 2 uM doxorubicin) was -9.64% (inactive). The inhibition in assay [7] was -2.76% (inactive); in assay [8], -3.39% (inactive).

Consider `Fc1ccc(-n2c(Cc3ccccc3)nnc2SCc2nc(-c3cccs3)no2)cc1`, for which the viability was 99.5% in assay [1]; 99.5% (inactive) in assay [3]; 73.1% (inactive) in assay [4]; 94.1% (inactive) in assay [5]; 76.2% in assay [6] (setting [9]); 94.1% in assay [6] (setting [10]). In assay [2], the Her2 level is 92.5% (inactive). Further, the differential viability (reversal) in assay [6] (H69AR cells + 2 uM doxorubicin) is 17.9% (inactive). The values for the inhibition in assay [7] and in assay [8] were -3.73% (inactive) and -0.98% (inactive), respectively.

For the molecule `O=C(CCN1C(=O)COc2ccccc21)N1CCN(c2ccccn2)CC1`, the viability was 130% in assay [1]; 130% (inactive) in assay [3]; 114% (inactive) in assay [4]; 106% (inactive) in assay [5]; 78.6% in assay [6] (setting [9]); 106% in assay [6] (setting [10]). Besides, the Her2 level in assay [2] is 96.5% (inactive). In addition, the differential viability (reversal) in assay [6] (H69AR cells + 2 uM doxorubicin) was 27.7% (inactive). Also, the inhibition was -2.08% (inactive) in assay [7] and 3.33% (inactive) in assay [8].

Take `CCC1c2ccc(C)n2CCN1C(=O)Nc1ccccc1OC` (stereo not given): the viability in assay [1] was 89.5%; in assay [3], 89.5% (inactive); in assay [4] it was 97.7% (inactive); in assay [5], 78.9% (inactive); in assay [6] (setting [9]), 89.7%; in assay [6] (setting [10]), 78.9%. Besides, the Her2 level in assay [2] is 69.5% (inactive). In assay [6] (H69AR cells + 2 uM doxorubicin), the differential viability (reversal) is -10.8% (inactive). Further, the inhibition in assay [7] was -6.13% (inactive); in assay [8], 4.59% (inactive).

Turning to `CCCC1CC(C)(C(=O)Cn2[nH]c(=O)ccc2=O)OC1=O` (stereo not given), the viability in assay [1] was 84%; in assay [3] it was 84% (inactive); in assay [4], 105% (inactive); in assay [5] it was 91.8% (inactive); in assay [6] (setting [9]), 95.4%; in assay [6] (setting [10]), 91.8%. Besides, the Her2 level in assay [2] was 95.5% (inactive). Besides, the differential viability (reversal) in assay [6] (H69AR cells + 2 uM doxorubicin) was -3.6% (inactive). In addition, the inhibition in assay [7] was -4% (inactive); in assay [8], 5.08% (inactive).

Regarding `Nn1c(SCC(=O)NC2CCCCC2)nnc1C1CC1`, the viability is 102% in assay [1]; 102% (inactive) in assay [3]; 98.4% (inactive) in assay [4]; 103% (inactive) in assay [5]; 103% in assay [6] (setting [9]); 103% in assay [6] (setting [10]). The Her2 level in assay [2] is 111% (inactive). Further, the differential viability (reversal) in assay [6] (H69AR cells + 2 uM doxorubicin) is 0.415% (inactive). The inhibition is -0.52% (inactive) in assay [7] and 10.8% (inactive) in assay [8].

Turning to `CCOC(=O)NC1(NCc2ccccc2)Oc2ccccc2O1`, the viability in assay [1] is 92.5%; in assay [3] it was 92.5% (inactive); in assay [4], 58.5% (inactive); in assay [5], 36.8% (active); in assay [6] (setting [9]) it was 61.7%; in assay [6] (setting [10]), 36.8%. For the same molecule, the Her2 level in assay [2] was 101% (inactive). Further, the differential viability (reversal) in assay [6] (H69AR cells + 2 uM doxorubicin) is -25% (inactive). Moreover, the inhibition in assay [7] is 6.23% (inactive); in assay [8], -8.69% (inactive).
